{"source": "ChEMBL document CHEMBL1123747", "about": "“N-methyl derivatives of the 5-HT2 agonist 1-(4-bromo-2,5-dimethoxyphenyl)-2-aminopropane” (J Med Chem, 1987)", "key": {"[1]": {"target": "T1, Serotonin 2 (5-HT2) receptor (Rattus norvegicus, UniProt P30994+P08909+P14842)", "test": "Affinity towards [3H]- DOB -labeled 5-hydroxytryptamine 2 receptor sites in rat cortical homogenates"}, "[2]": {"target": "T1, Serotonin 2 (5-HT2) receptor", "test": "Affinity towards [3H]- ketanserin-labeled 5-hydroxytryptamine 2 receptor sites in rat cortical homogenates", "method_in_brief": "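Label was 0.4 nM [3H]ketanserin, with 11 competitor concentrations run in triplicate and nonspecific binding defined by 1 μM cinanserin. Bound ligand was filtered onto glass fibre and counted by scintillation. IC50 came from nonlinear regression; Ki = IC50/(1+[D]/KD).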"}, "[3]": {"species": "Rattus norvegicus", "test": "The compound was tested for effective dose ( ED 50) against stimulus generation with rats trained to discriminate (R) (-)-DOB from saline.", "format": "functional", "method_in_brief": "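Male Sprague-Dawley rats (n = 6) on a two-lever operant task for sweetened milk, VI 15-s schedule. Trained to discriminate 0.2 mg/kg ip training drug from 1.0 mL/kg 0.9% saline, 15 min pre-session. Test doses were given ip in random order to groups of 3–6, with 15-min pretreatment and a 2.5-min extinction session. ED50 was calculated from dose-response data.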"}, "[4]": {"species": "Rattus norvegicus", "test": "The number of responses made on the (R)(-)-DOB appropriate level, generation studies was calculated at dose 2.0 mg / kg", "format": "functional", "method_in_brief": "(§1)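 Male Sprague-Dawley rats (n = 6) were trained on a two-lever operant task for sweetened-milk reward to discriminate 0.2 mg/kg (R)-(-)-DOB-HCl ip from 1.0 mL/kg 0.9% saline, with a VI 15-s schedule and 15-min sessions. Test doses were given ip 15 min before a 2.5-min extinction session, in random order, to groups of 3-6 rats. Read-out was % drug-lever responses; fewer than five total responses counted as disrupted.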"}, "[5]": {"species": "Rattus norvegicus", "test": "The number of responses made on the (R)(-)-DOB appropriate level, generation studies was calculated at dose 4.0 mg / kg", "format": "functional", "method_in_brief": "as §1"}, "[6]": {"species": "Rattus norvegicus", "test": "The number of responses made on the (R)(-)-DOB appropriate level, generation studies was calculated at dose 7.5 mg / kg", "format": "functional", "method_in_brief": "as §1"}, "[7]": {"species": "Rattus norvegicus", "test": "The number of responses made on the (R)(-)-DOB appropriate level, generation studies was calculated at dose 7.8 mg / kg", "format": "functional", "method_in_brief": "as §1"}, "[8]": {"species": "Rattus norvegicus", "test": "The number of responses made on the (R)(-)-DOB appropriate level, generation studies was calculated at dose 8.5 mg / kg; NR means not responding", "format": "functional, organism-based", "parameters": "dose 8.5 mg / kg", "method_in_brief": "as §1"}, "[9]": {"species": "Rattus norvegicus", "test": "The number of animals responding per number of animals receiving the drug(4/6) in the stimulus-generation studies was calculated at dose 4.0 mg / kg", "format": "functional", "method_in_brief": "as §1"}, "[10]": {"system": "Rattus norvegicus", "test": "The number of animals responding per number of animals receiving the drug in the stimulus-generation studies was calculated at dose 2.2 mg/kg", "format": "functional", "method_in_brief": "(§2)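 Male Sprague-Dawley rats were trained to discriminate 0.2 mg/kg ip training drug from saline (two levers, VI 15-s, milk reward). Test doses were given ip 15 min pre-session in random order to groups of 3–6. In the 2.5-min extinction session, rats making fewer than five total responses were counted as disrupted. N is animals responding over animals dosed.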"}, "[11]": {"species": "Rattus norvegicus", "test": "The number of responses made on the (R)(-)-DOB appropriate level as a percent of total responses made during the 2.5 min extinction session in the stimulus-generation studies was calculated at dose 2.2 mg / kg", "format": "functional", "method_in_brief": "as §1"}, "[12]": {"species": "Rattus norvegicus", "test": "The number of responses made on the (R)(-)-DOB appropriate level as a percent of total responses made during the 2.5 min extinction session in the stimulus-generation studies was calculated at dose 6.0 mg / kg", "format": "functional", "method_in_brief": "as §1"}, "[13]": {"species": "Rattus norvegicus", "test": "The number of animals responding per number of animals receiving the drug(3/5) in the stimulus-generation studies was calculated at dose 7.5 mg / kg", "format": "functional", "method_in_brief": "as §2"}, "[14]": {"species": "Rattus norvegicus", "test": "The number of animals responding per number of animals receiving the drug(3/5) in the stimulus-generation studies was calculated at dose 7.8 mg / kg", "format": "functional", "method_in_brief": "as §2"}, "[15]": {"species": "Rattus norvegicus", "test": "The number of animals responding per number of animals receiving the drug(3/5) in the stimulus-generation studies was calculated at dose 6.0 mg / kg", "format": "functional", "method_in_brief": "as §2"}, "[16]": {"species": "Rattus norvegicus", "test": "The number of animals responding per number of animals receiving the drug(3/4) in the stimulus-generation studies was calculated at dose 0.3 mg / kg", "format": "functional"}, "[17]": {"species": "Rattus norvegicus", "test": "The mean responses per minute during the 2.5 min extinction session in the stimulus-generation studies was calculated at dose 2.0 mg / kg", "format": "functional", "method_in_brief": "(§3)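 Rats were trained on a two-lever drug-versus-saline discrimination (0.2 mg/kg ip training dose, VI 15-s, food reward). Challenge doses were given ip 15 min before a 2.5-min extinction test, in random order, to groups of 3–6 rats, with at least three training sessions between tests. Response rate is responses per minute over the extinction session.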"}, "[18]": {"species": "Rattus norvegicus", "test": "The mean responses per minute during the 2.5 min extinction session in the stimulus-generation studies was calculated at dose 2.2 mg / kg", "format": "functional", "method_in_brief": "as §3"}, "[19]": {"species": "Rattus norvegicus", "test": "The mean responses per minute during the 2.5 min extinction session in the stimulus-generation studies was calculated at dose 4.0 mg / kg", "format": "functional", "method_in_brief": "as §3"}, "[20]": {"species": "Rattus norvegicus", "test": "The mean responses per minute during the 2.5 min extinction session in the stimulus-generation studies was calculated at dose 6.0 mg / kg", "format": "functional", "method_in_brief": "as §3"}, "[21]": {"species": "Rattus norvegicus", "test": "The mean responses per minute during the 2.5 min extinction session in the stimulus-generation studies was calculated at dose 7.5 mg / kg", "format": "functional", "method_in_brief": "as §3"}, "[22]": {"species": "Rattus norvegicus", "test": "The mean responses per minute during the 2.5 min extinction session in the stimulus-generation studies was calculated at dose 7.8 mg / kg", "format": "functional", "method_in_brief": "as §3"}, "[23]": {"species": "Rattus norvegicus", "test": "The number of animals responding per number of animals receiving the drug(1/4) in the stimulus-generation studies was calculated at dose 8.5 mg / kg", "format": "functional", "method_in_brief": "as §2"}}, "note": "Activity calls are given as the source filed them. No cut-off for these calls is given here."}
{"smiles": "COc1cc(CC(C)N(C)C)c(OC)cc1Br", "note": "(stereo not drawn)", "values": [{"measurement": "Ki", "setting": "[1]", "result": 94, "unit": "nM"}, {"measurement": "Ki", "setting": "[2]", "result": 380, "unit": "nM"}, {"measurement": "ED50", "setting": "[3]", "result": 5.36, "unit": "mg/kg"}, {"measurement": "Responding", "setting": "[4]", "result": 23, "unit": "%"}, {"measurement": "Responding", "setting": "[5]", "result": 29, "unit": "%"}, {"measurement": "Responding", "setting": "[6]", "result": 64, "unit": "%"}, {"measurement": "Responding", "setting": "[7]", "result": 86, "unit": "%"}, {"measurement": "Responding", "setting": "[8]", "result": "inactive"}, {"measurement": "No. of animals responding/animals receiving drug", "setting": "[9]", "result": 4}, {"measurement": "No. of animals responding/animals receiving drug", "setting": "[10]", "result": 5}, {"measurement": "Responding", "setting": "[11]", "result": 6, "unit": "%"}, {"measurement": "Responding", "setting": "[12]", "result": 38, "unit": "%"}, {"measurement": "No. of animals responding/animals receiving drug", "setting": "[13]", "result": 3}, {"measurement": "No. of animals responding/animals receiving drug", "setting": "[14]", "result": 3}, {"measurement": "No. of animals responding/animals receiving drug", "setting": "[15]", "result": 3}, {"measurement": "No. of animals responding/animals receiving drug", "setting": "[16]", "result": 3}, {"measurement": "Response rate", "setting": "[17]", "result": 14.6}, {"measurement": "Response rate", "setting": "[18]", "result": 14.8}, {"measurement": "Response rate", "setting": "[19]", "result": 10.1}, {"measurement": "Response rate", "setting": "[20]", "result": 8.1}, {"measurement": "Response rate", "setting": "[21]", "result": 6.8}, {"measurement": "Response rate", "setting": "[22]", "result": 4.5}, {"measurement": "No. of animals responding/animals receiving drug", "setting": "[23]", "result": 1}]}
